These results are taken from paper PMC7883397 (Cancer treatment and research communications, 2020).

The structures appear in SMILES notation.

One experiment deals with UACC-62-R cells. Nature of the experiment: PLX4720-resistant UACC-62-R melanoma cell proliferation. The experiment is classed as cell-based, human. In short, it runs like this: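 The PLX4720-resistant UACC-62-R line was derived by sustained culture in low-dose PLX4720. It was maintained in 20 μM PLX4720, with medium replenished twice weekly. Proliferation was tracked as IncuCyte confluence and IC50 was derived for resistant and wild-type cells.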

In a further experiment the test system is G361 melanoma cells. Briefly: G361 melanoma cell proliferation. The experiment is classed as cell-based. The settings on record: Homo sapiens, G-361, read-out: IC50, inhibition of G361 cell proliferation.

In the case of `CCCS(=O)(=O)Nc1ccc(F)c(C(=O)c2c[nH]c3ncc(Cl)cc23)c1F` [PLX4720], the IC50 in the experiment on UACC-62-R cells (Homo sapiens, read-out: IC50, inhibition of UACC-62-R cell proliferation) turned out to be 26.2 µM. Also, in the experiment with UACC-62-R cells (proliferation in presence of PLX4720), the “resistance of UACC-62-R relative to UACC-62-WT cells” value is “approximately six times more resistant”.
`C=CCc1ccc(O)c(-c2cc(CC=C)ccc2O)c1` [MGN, magnolol]: the IC50 in the experiment on G361 melanoma cells worked out at 38 µM.
